Source: ChEMBL document CHEMBL3585304, “Synthesis and evaluation of tamoxifen derivatives with a long alkyl side chain as selective estrogen receptor down-regulators” (Bioorg Med Chem, 2015)
Calls of active or inactive are those of the source. The rule behind the calls is not given here.

Legend:
MCF7 [1] = assay: Reduction in endogenous ERalpha expression in human MCF7 cells at 10 uM after 6 hrs by Western blot analysis; assay type: functional, cell-based
How it was run: (§1)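 MCF-7 cells exposed to compounds (10 µM shown for the chain-length series) for 6 h. Cells lysed in 1% SDS, 0.1 M Tris–HCl pH 7.0, 10% glycerol and boiled 10 min. Protein measured by BCA, and equal amounts run on SDS–PAGE, transferred to PVDF and immunoblotted for endogenous ERα.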

Estrogen receptor = target: T1, Estrogen receptor (Homo sapiens, UniProt P03372); assay: Inhibition of ERalpha (unknown origin) by fluorescence polarization-based competition binding assay
T1 sequence (P03372 whole entry): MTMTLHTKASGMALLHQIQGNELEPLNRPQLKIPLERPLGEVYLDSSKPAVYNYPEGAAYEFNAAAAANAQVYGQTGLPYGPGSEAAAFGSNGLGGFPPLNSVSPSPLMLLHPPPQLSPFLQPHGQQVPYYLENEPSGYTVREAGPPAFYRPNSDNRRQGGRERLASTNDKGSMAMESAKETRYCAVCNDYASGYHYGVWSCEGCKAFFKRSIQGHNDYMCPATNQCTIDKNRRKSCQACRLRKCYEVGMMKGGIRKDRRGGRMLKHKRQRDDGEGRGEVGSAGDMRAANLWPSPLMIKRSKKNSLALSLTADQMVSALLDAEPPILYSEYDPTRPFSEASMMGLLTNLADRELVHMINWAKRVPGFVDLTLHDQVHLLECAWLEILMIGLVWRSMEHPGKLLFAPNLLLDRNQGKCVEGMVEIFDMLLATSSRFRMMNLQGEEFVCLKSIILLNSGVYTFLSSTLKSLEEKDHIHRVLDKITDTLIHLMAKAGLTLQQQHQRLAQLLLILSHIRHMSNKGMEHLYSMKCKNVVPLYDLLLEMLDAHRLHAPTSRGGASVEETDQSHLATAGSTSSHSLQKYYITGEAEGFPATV

MCF7 [2] = assay: Reduction in endogenous ERalpha expression in human MCF7 cells after 6 hrs by Western blot analysis; assay type: functional, cell-based; how it was run: as §1
MCF7 [3] = assay: Reduction in endogenous ERalpha expression in human MCF7 cells at 0.1 to 1 uM after 6 hrs by Western blot analysis in presence of 10 uM MG132 proteasome inhibitor; assay type: functional, cell-based
How it was run: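 MCF-7 cells incubated 6 h with graded compound concentrations, with or without proteasome inhibitor MG132 (10 µM). Lysis in 1% SDS, 0.1 M Tris–HCl pH 7.0, 10% glycerol, then boiling 10 min. BCA protein assay, equal loading on SDS–PAGE, PVDF transfer, and Western blot detection of ERα.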

SMILES: CC/C(=C(\c1ccc(O)cc1)c1ccc(OCCNC)cc1)c1ccccc1
- inhibition (MCF7 [1]): inactive

SMILES: CCC(=C(c1ccc(O)cc1)c1ccc(OCCN(C)C)cc1)c1ccccc1
- inhibition (MCF7 [1]): inactive

SMILES: CCCCCCNCCOc1ccc(/C(=C(/CC)c2ccccc2)c2ccc(O)cc2)cc1
- IC50 (Estrogen receptor): 151 nM
- inhibition (MCF7 [1]): inactive

SMILES: CC/C(=C(\c1ccc(O)cc1)c1ccc(OCCNCCCCCCCCCCF)cc1)c1ccccc1
- IC50 (Estrogen receptor): 3.4 nM
- inhibition (MCF7 [2]): Dose-dependent effect
- inhibition (MCF7 [1]): Active
- inhibition (MCF7 [3]): inactive

SMILES: CCCCCCCCCCNCCOc1ccc(/C(=C(/CC)c2ccccc2)c2ccc(O)cc2)cc1
- IC50 (Estrogen receptor): 3.6 nM
- inhibition (MCF7 [1]): Active

SMILES: CCCCCCCCCCCCCCCCCCNCCOc1ccc(/C(=C(/CC)c2ccccc2)c2ccc(O)cc2)cc1
- IC50 (Estrogen receptor): > 100000 nM

SMILES: CC/C(=C(\c1ccc(O)cc1)c1ccc(OCCNCCCCCCCCCCO)cc1)c1ccccc1
- IC50 (Estrogen receptor): 210 nM
- inhibition (MCF7 [1]): inactive

SMILES: CCCCCCCCCCCCNCCOc1ccc(/C(=C(/CC)c2ccccc2)c2ccc(O)cc2)cc1
- IC50 (Estrogen receptor): 14 nM

SMILES: CCCCCCCCNCCOc1ccc(/C(=C(/CC)c2ccccc2)c2ccc(O)cc2)cc1
- IC50 (Estrogen receptor): 53 nM
- inhibition (MCF7 [1]): inactive

SMILES: CCCCCCCCCCCCCCCCNCCOc1ccc(/C(=C(/CC)c2ccccc2)c2ccc(O)cc2)cc1
- IC50 (Estrogen receptor): 4.8 nM
- inhibition (MCF7 [1]): inactive

SMILES: CCCCCCCCCCCCCCNCCOc1ccc(/C(=C(/CC)c2ccccc2)c2ccc(O)cc2)cc1
- IC50 (Estrogen receptor): 11 nM
- inhibition (MCF7 [1]): inactive
